Data reported in ChEMBL document CHEMBL4177755, “Combating Drug-Resistant Fungi with Novel Imperfectly Amphipathic Palindromic Peptides” (J Med Chem, 2018).
Calls of active or inactive are those of the source. The rule behind the calls is not given here.

Experiments:
[1] = system: Lipid bilayer; assay: Binding affinity to phosphatidylcholine/phosphatidylethanolamine/phosphatidylinositol/ergosterol large unilamellar vesicle assessed as induction of calcein leakage at 2 to 32 uM after 15 mins by spectrofluorophotometric method
Procedure, shortened: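 Large unilamellar vesicles were made from PG/CL/PE (2:1:7), PC/PE/PI/ergosterol (5:4:1:2) or PC/cholesterol (10:1), loaded with 70 mM calcein in Tris/NaCl/EDTA buffer at pH 7.4, frozen and thawed 20 times, and extruded through 100 nm filters. Free dye was removed by gel filtration, and peptide-induced calcein release was measured.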

[2] = system: Candida albicans; assay: Fungicidal activity against Candida albicans cgmcc 2.2086 at MFC after 5 hrs by time-kill assay; assay type: functional
Procedure, shortened: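 Time-kill: E. coli ATCC 25922 or C. albicans cgmcc 2.2086 was exposed to peptide at 1× MBC/MFC. At intervals, aliquots were diluted and spread on MHA (bacteria, counted after 24 h at 37 °C) or YPDA (yeast, counted after 48 h at 28 °C). Values are means of three independent assays.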

Compound	Activity [1]	Activity [2] [%]
CC[C@H](C)[C@H](NC(=O)CN)C(=O)NCC(=O)N[C@@H](C)C(=O)N[C@H](C(=O)N[C@@H](CC(C)C)C(=O)N[C@@H](CCCCN)C(=O)N[C@H](C(=O)N[C@@H](CC(C)C)C(=O)N[C@H](C(=O)N[C@H](C(=O)NCC(=O)N[C@@H](CC(C)C)C(=O)N1CCC[C@H]1C(=O)N[C@@H](C)C(=O)N[C@@H](CC(C)C)C(=O)N[C@H](C(=O)N[C@@H](CO)C(=O)N[C@@H](Cc1c[nH]c2ccccc12)C(=O)N[C@H](C(=O)N[C@@H](CCCCN)C(=O)N[C@@H](CCCNC(=N)N)C(=O)N[C@@H](CCCCN)C(=O)N[C@@H](CCCNC(=N)N)C(=O)N[C@@H](CCC(N)=O)C(=O)N[C@@H](CCC(N)=O)C(N)=O)[C@@H](C)CC)[C@@H](C)CC)[C@@H](C)O)[C@@H](C)O)C(C)C)C(C)C [MELITTIN]	Active	–
H-RRIRIIIRIRR-NH2	–	>99.99
